# The list is not random: actives were taken first. Their share in the collection is about 4.1%.
# DTT redox prof: compounds producing H2O2 with reducing agent – biochemical, NIH compound library profiling, artefact control for MLSCN library redox annotation, primary screen | DTT-dependent redox cycling H2O2, phenol red/HRP absorbance; 100% = 100 µM peroxide control, 0% = buffer | activation, % at 10 µM | hit rate 0.03% among 200,000 | AID 878, 2007;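 active means activation of at least 50% relative to the plate's high and low controls in the primary single-dose screen; inactive means activation below 50%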;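 further: compound incubated with DTT at 0.8 mM final as the reducing agent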
# ROMK primary: ROMK potassium channel modulators, primary screen, cell-based, thallium flux, MLSMR library | ATP-sensitive inward rectifier potassium channel 1 (Homo sapiens), P48048 | Tet-inducible ROMK, thallium flux fluorescence; actives lie on both sides | B-score at 10 µM | hit rate 2% among 130,000 | AID 1918, 2009;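 active means signal ratio slope over the read window, or its plate-corrected B-score, at least 3 SD from the plate mean, either direction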;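 further: B-score of the F/F0 ratio slope over 7 to 12 s after thallium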
# Dynein cargo inh: inhibitors of GR-EGFP nuclear translocation, primary screen, dynein cargo transport inhibitor project, imaging, high-content, 3617.4 mouse cells | z-score, hits read low | test concentration mostly 20 µM; stimulated with dexamethasone, 1 µM; active compounds read low | AID 1381, 2008 | hit rate 0.47% among 220,000;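 active means plate z-score of nuclear minus cytoplasmic receptor signal below a set negative limit, without overly bright fluorescence or cell loss, cut at about -3.5 in these data, passing the limit was not always enough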;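 further: z-score of nuclear minus cytoplasmic ring GR-EGFP intensity difference per well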
#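 Also added: dexamethasone, 1.0 µM final. Medium: tet-free, stripped-serum medium. Detection: fixed, Hoechst-stained cells imaged at 10x for EGFP. Read-out: nuclear-to-cytoplasmic GR-EGFP distribution per well. Times: induction 48 h, compound 1 h, agonist 30 min.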
# Autophagy mod: autophagy modulators in MEF cells, primary screen, imaging, high-content, MEF GFP-LC3 | hit rate 0.98% among 190,000 | calls only at 10 µM (by protocol) | MEF GFP-LC3 puncta imaging; test concentration mostly 10 µM;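 active means percentage of spot-positive cells more than 3 SD above its plate mean, without a fluorescence outlier flag or 80% toxicity; inconclusive means no clear call, values can overlap the other calls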
# Cl transport mod: KCC2 cotransporter modulators, thallium flux, primary screen, cell-based, HEK293 KCC2, FluoZin-2 fluorescence, MLSMR; B-score of Tl+ flux slope (higher = more flux/activation; lower = inhibition) at 10 µM; KCC2 cells, thallium flux FluoZin-2 fluorescence; AID 1456, 2008; hit rate 2.2% among 190,000; Solute carrier family 12 member 5 (Homo sapiens), Q9H2X9;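 active means thallium flux slope and its plate-corrected score both differing from the plate sample mean at a set confidence after two filtering rounds, in either direction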;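 further: slope of fluorescence scaled to starting intensity during 10 to 20 s after thallium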
# ROMK hit retest: ROMK channel modulator hit retest, confirmation, cell-based, thallium flux, duplicate, resupplied hits. hit rate 54% among 3,000. fluorescence ratio; active compounds read low. shares compounds with ROMK primary. normalized thallium flux (F/F0 slope) at 10 µM;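 active means Flux at 10 µM at least 3 SD below or above vehicle control mean in one or both replicates; inconclusive means no clear call, values can overlap the other calls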
# Hits are given with their value; – = inactive; ? = inconclusive; · = no result given; + = active, no number.
SMILES,DTT redox prof,ROMK primary,Dynein cargo inh,Autophagy mod,Cl transport mod,ROMK hit retest
COC(=O)CCN(C(=O)c1ccc(N2CCCCC2)c([N+](=O)[O-])c1)c1ccccn1,–,-2.05,–,–,–,0.0673
O=c1c(Cl)c(O)c2cccc3c4ccccc4n1c23,–,–,–,–,–,–
Cc1ccc(CSc2nc3ccccc3cc2C=O)cc1,–,·,–,–,–,0.1
CCCCCCn1ccc(=N)cc1,–,·,–,–,·,·
Cc1ccc(-c2nnn(CC(=O)N3CCCCC3)n2)o1,–,–,–,–,–,·
Cc1[nH][nH]c(=O)c1/C=N/N1CCOCC1,–,–,–,–,–,·
O=c1[nH]c(=O)n(Cc2ccco2)c2c1C(C(F)(F)F)(C(F)(F)F)N=C(CCc1ccccc1)N2,–,·,–,–,·,0.063
COc1ccccc1CNCC(=O)Nc1cc(S(=O)(=O)N2CCCCCC2)ccc1Cl,·,·,–,·,–,0.066
CCCc1nc(SCC(=O)N2CCC(Cc3ccccc3)CC2)c2c(=O)n(C)c(=O)n(C)c2n1,–,·,–,·,–,?
C=CCOC(=O)C(C#N)c1nc2ccccc2nc1N1CCN(Cc2ccc3c(c2)OCO3)CC1 (stereo unspecified),–,-3.2,–,–,–,0.063
Cc1ccc(C(=O)O)cc1N=Cc1cc(Br)cc(Br)c1O,–,5.13,–,–,–,0.108
N#CC1=C(N)C(C#N)(C#N)C(c2cccnc2)C2COCC=C12 (stereo unspecified),–,-6.1,–,–,–,0.057
COCCN(C(=O)CSc1nc2ccccc2c(=O)n1CCOC)c1c(N)n(Cc2ccccc2)c(=O)[nH]c1=O,–,–,–,–,–,·
OCCC1CN(Cc2cccn2-c2ccccn2)CCN1Cc1ccccc1 (stereo unspecified),–,·,–,–,–,·
COc1ccc(/C=N/NC(=O)c2cc(C(C)(C)C)[nH]n2)cc1COc1ccc(F)cc1F,–,-11,–,–,–,–
NS(=O)(=O)c1ccc(CCNC(=O)COC(=O)CC(c2ccccc2)c2ccccc2)cc1,–,–,–,–,–,·
COc1cccc(/C=N/n2c(SC)nnc2-c2ccccc2)c1O,–,3.6,–,–,·,–
O=c1c(/C=N/Nc2ccccc2)c(Sc2nnnn2-c2ccccc2)nc2ccccn12,–,-3.7,–,+,–,0.04
CC(C)=CC[N+]1(C)CCCCC1,–,–,–,–,–,·
COC(=O)Nc1[nH]ncc1[N+](=O)[O-],–,·,–,–,–,·
N#C/C(=C\c1cccc([N+](=O)[O-])c1)C(=O)NCC1CCCO1 (stereo unspecified),–,-11,–,–,–,0.042
Cc1cc(C)n(-c2ccc(C(=O)Nc3cccnc3)cc2)n1,·,·,–,·,–,·
Cc1ccccc1NC(=S)Nc1ccc2[nH]c(=O)[nH]c2c1,·,·,–,·,–,·
C=CCn1c(COc2ccc(Cl)cc2)nnc1SCC(=O)c1c(N)n(C)c(=O)n(C)c1=O,–,–,–,–,–,·
CCC(C(=O)Nc1nccs1)(C(F)(F)F)C(F)(F)F,–,–,–,–,·,?
SMILES,DTT redox prof,ROMK primary,Dynein cargo inh,Autophagy mod,Cl transport mod,ROMK hit retest
COC(=O)CCN(C(=O)c1ccc(N2CCCC2)c([N+](=O)[O-])c1)c1ccccn1,–,–,–,–,–,·
Cc1nc2cc(NC(=O)Nc3ccc(Br)cc3)ccc2o1,–,–,–,–,–,·
O=C(O)CC(CNS(=O)(=O)c1ccccc1)c1ccccc1 (stereo unspecified),–,·,–,–,–,?
COc1ccc(C2/C=C\CN(Cc3ccncc3)CC(=O)N2Cc2ccc(F)cc2)cc1 (stereo unspecified),·,·,–,·,–,·
CCCCn1c(-c2cccnc2)n[nH]c1=S,–,·,–,–,–,·
CC(=O)Nc1ccc(S(=O)(=O)Nc2nc3ccccc3nc2Nc2ccc(O)cc2)cc1,·,·,–,·,–,·
CCOC(=O)c1c(C)n(-c2ccc(C)cc2)c2ccc(OCC(O)CNCCCO)cc12 (stereo unspecified),–,-3.6,–,–,–,0.053
Cc1ccc(-c2n[nH]c(=S)n2-c2ccccc2)cc1,–,·,–,–,–,·
CCCNC(=O)Nc1nccs1,–,1.7,–,–,–,?
CCOC(=O)C1=C(C)NC(SC)=C(C#N)C1CC(C)C (stereo unspecified),·,2.5,–,·,–,–
O=[N+]([O-])c1ccccc1NC1CCN(Cc2ccccc2)CC1,·,–,–,·,–,·
O=C(N/N=C/c1cccs1)c1cc(-c2ccncc2)nc2ccccc12,–,4.2,–,–,–,–
O=C(CCn1c2c(c3ccccc31)CCCC2)NNC(=O)c1ccc([N+](=O)[O-])cc1,–,·,–,–,–,0.048
CN(CCOc1ccc(Cl)cc1)c1ccc(S(=O)(=O)N2CCCCC2)cn1,–,-4.4,–,–,–,?
C/C(=N\NC(=O)COc1ccccc1[N+](=O)[O-])c1cccs1,–,1.37,–,–,·,–
CCNCc1ccc(OCc2cccs2)c(OCC)c1,–,–,–,–,–,·
O=[N+]([O-])c1cccc(/C=C/c2nc3ccc([N+](=O)[O-])cc3[nH]2)c1,–,-5.2,–,–,–,0.042
Cc1ccc(NC(=O)COC(=O)CNC(=O)c2ccco2)cc1,–,–,–,–,–,·
CCc1ccccc1NC(=O)COc1cccc2ccc(C)nc12,–,–,–,–,–,·
COc1ccc(C2C(C(N)=O)=C(C)Nc3nc(-c4cccc(Cl)c4)nn32)cc1OC (stereo unspecified),–,–,–,–,–,·
COc1ccc(NS(=O)(=O)c2ccc(OC)c(OC)c2)cc1OC,–,·,–,–,–,·
COCCn1c(SCC(=O)N2CCCc3ccccc32)nc2ccccc2c1=O,–,-2.7,–,–,·,0.063
S=c1[nH]nc(-c2cc(-c3ccccn3)nc3ccccc23)o1,·,·,–,·,–,·
CC(C)N(CCc1ccncc1)C(=S)Nc1ccc(F)c(Cl)c1,–,–,–,–,–,·
Cn1cc([N+](=O)[O-])c(C(=O)Nc2ccc(-c3nc4ccccc4o3)cc2)n1,·,·,–,·,–,·
CCC(c1nnnn1Cc1ccc(F)cc1)N1CCN(C2CCCCC2)CC1 (stereo unspecified),–,-3.03,–,–,·,?
Fc1ccc(C2=CC(c3ccco3)n3ncnc3N2)cc1 (stereo unspecified),–,-3.14,–,–,–,0.0532
CCOC(=O)c1c(C)[nH]c(C(=O)CC(=O)OC)c1C,–,–,–,–,–,·
O=C(O)Cc1csc(-c2ccc(F)cc2)n1,–,3,–,–,–,?
S=C(Nc1ccccc1)N1CCOCC1,–,–,–,–,–,·
